Biofilm kill mix = mixture kills Candida albicans biofilm cells; C. albicans biofilm persisters + clotrimazole, fluorescence viability; primary screen in compound mixtures of four per well; inhibition, % at 7.6 µM; hit rate 0.02% among 120,000; AID 1242;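 active means inhibition above 30.3% in the primary screen of four-compound pools, then above 30% when the compound was retested; inconclusive means passed the primary limit but could not be retested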;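 further: compounds exposed to preformed 24 h biofilms for 48 h; 0% = untreated biofilm control and 100% = clotrimazole plus chlorhexidine kill blank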
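Incubation: 24 h biofilm formation, then 48 h compound exposure, 37 °C | Material: C. albicans biofilms | Buffer or medium: RPMI/MOPS medium, pH 7.0 | Measured by: 2-h Alamar Blue fluorescence, 535/590 nm excitation/emission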
ROMK primary = modulators of human ROMK potassium channel; P48048; Tet-inducible ROMK, thallium flux fluorescence; actives lie on both sides; B-score at 10 µM; hit rate 2% among 130,000;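 active means signal ratio slope over the read window, or its plate-corrected B-score, at least 3 SD from the plate mean, either direction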;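 further: B-score of the F/F0 ratio slope over 7 to 12 s after thallium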
Target sequence (P48048 whole entry, looked up): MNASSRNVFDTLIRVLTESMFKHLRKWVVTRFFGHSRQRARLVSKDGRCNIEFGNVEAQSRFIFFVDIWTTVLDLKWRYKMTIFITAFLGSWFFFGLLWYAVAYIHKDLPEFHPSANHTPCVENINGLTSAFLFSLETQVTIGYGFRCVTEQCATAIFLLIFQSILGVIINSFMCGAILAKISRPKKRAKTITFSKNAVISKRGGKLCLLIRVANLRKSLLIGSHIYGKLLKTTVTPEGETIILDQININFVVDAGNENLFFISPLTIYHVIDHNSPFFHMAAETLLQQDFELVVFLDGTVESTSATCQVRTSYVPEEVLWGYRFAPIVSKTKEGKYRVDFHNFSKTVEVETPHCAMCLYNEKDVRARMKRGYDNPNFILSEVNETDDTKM
ROMK hit retest = human ROMK channel modulation, retest confirmation; shares compounds with ROMK primary; ROMK thallium flux, fluorescence ratio; stronger effect = lower value; normalized thallium flux (F/F0 slope) at 10 µM; hit rate 54% among 3,000; AID 1917;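 active means Flux at 10 µM at least 3 SD below or above vehicle control mean in one or both replicates; inconclusive means no clear call, values can overlap the other calls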
Active calls of the source: *; ? = inconclusive; nt = not tested or not shown. The sample as a whole holds a higher share of hits than the screen did.

SMILES | Biofilm kill mix | ROMK primary | ROMK hit retest
COC(=O)c1ccccc1NC(=O)C1CC(c2ccc(F)cc2)=NO1 (stereo unspecified) | nt | -0.19 | nt
NC(=O)CNc1ncc(C(F)(F)F)cc1Cl | -8 | 0.22 | nt
Cc1noc(C)c1S(=O)(=O)Nc1c(C)n(C)n(-c2ccccc2)c1=O | nt | 0.083 | nt
O=C(CN1CCN(Cc2ccccc2)CC1)Nc1ccccc1-c1ccccc1 | 14 | -3.7* | ?
NC1=NC[C@H](CC2CCCCC2)N1CCc1cc(C(F)(F)F)cc(C(F)(F)F)c1 | 14 | nt | 0.05*
COc1ccccc1CN(Cc1nc2ccccc2c(=O)[nH]1)C(=O)Nc1cccc(C)c1 | nt | -1.1 | nt
CCN(CC)c1cc(C)c(C#N)c2nc3ccccc3n12 | 6 | nt | nt
Cc1ccc(-n2ncc(C(=O)Nc3cc(Cl)ccc3C)c2C2CCNCC2)cc1C | 5 | -3.2* | 0.045*
CC(C)(C)OC(=O)C(Cc1ccc(OC(C)(C)C)cc1)NC(=O)CNC(=O)OCc1ccccc1 (stereo unspecified) | 19 | -2.2* | 0.058*
Cc1csc(NC(=O)CSc2nnnn2C)n1 | 11 | 0.91 | nt
Cn1c(CCNC(=O)c2ccc(Cl)c(Cl)c2)nnc1SCc1ccc(Cl)c(Cl)c1 | nt | nt | 0.079
CCOC(=O)/C(=C\c1cccnc1)C(=O)c1cc(C(C)=O)c(Nc2ccccc2)s1 | nt | -3* | 0.05*
CCCC(=O)NC(=S)Nc1ccc(N2CCN(C(=O)c3cccs3)CC2)cc1 | 5 | -0.33 | nt
CC(=O)c1ccc(-n2nnnc2SCC(=O)Nc2sc(C)c(C)c2C#N)cc1 | 17 | 0.027 | nt
COc1ccc(-c2nnc(SCc3ccccc3F)o2)cc1OC | nt | -0.13 | nt
CC(=O)NNC(=S)Nc1cc(S(=O)(=O)N(C)C)ccc1C | 2 | 0.72 | nt
COc1cc(C)ccc1S(=O)(=O)N1CCN(C23CC4CC(CC(C4)C2)C3)CC1 | nt | -2.9* | 0.062*
C=CS(=O)(=O)c1ccc(Oc2ccc(S(=O)(=O)C=C)cc2)cc1 | 13 | -5.8* | 0.041*
CCOC(=O)c1oc2cc(O)c(CC)cc2c(=O)c1-c1cscn1 | 9 | 0.36 | nt
CN1C(=O)/C(=N\OC(=O)c2ccccc2Cl)c2ccccc21 | 12 | -3.3 | nt
COc1ccc(-c2cc(C(=O)Nc3ccccc3N3CCOCC3)c3ccccc3n2)cc1OC | 15 | 0.59 | nt
COC(=O)c1cc(NC(=O)Cn2c(=O)cnc3ccccc32)cc(C(=O)OC)c1 | nt | -0.83 | nt
CCN(CC)C(=S)NC(=O)c1ccc(Cl)cc1Cl | nt | 1.4 | nt
O=S(=O)(/N=C(/Sc1ccccc1)c1ccccc1)c1ccccc1 | nt | -2.8* | 0.05*
COC(=O)[C@@]1(Cc2ccc(F)cc2)[C@H]2c3cc(C(=O)N(C)C)n(CCc4ccccn4)c3C[C@H]2CN1C(=O)c1ccccc1 | 15 | -0.34 | nt
SMILES | Biofilm kill mix | ROMK primary | ROMK hit retest
Cc1ccc(S(=O)(=O)N2CCC(=O)N(C(COCc3ccc(C(F)(F)F)cc3)C(C)C)CC2)cc1 (stereo unspecified) | 15 | -1.6 | nt
CC(C)(C)/C(O)=C/c1nc2ccccc2[nH]c1=O | 7 | nt | nt
CCOc1cc(Br)c(/C=C2/C(=O)N(C)C(=S)N2CC(=O)OC)cc1OC | 11 | -2.6* | 0.075
CCCCCNc1nc(-c2ccccc2)nc(-n2ccnc2)n1 | 15 | nt | 0.085
CCOC(=O)c1c(NC(=O)C2CCCO2)sc(C(N)=O)c1C (stereo unspecified) | 10 | -0.94 | nt
Cn1cccc1/C=C1\CC(C(C)(C)C)C/C(=C\c2cccn2C)C1=O (stereo unspecified) | nt | -3.6* | 0.04*
COc1ccc(C2=CC(c3ccc(C)cc3)n3nnnc3N2)cc1 (stereo unspecified) | nt | -4.4* | ?
CS/C(=N\S(=O)(=O)c1ccccc1)c1ccccc1 | 15 | 0.14 | nt
O=C(c1ccc2c(c1)N(Cc1ccccc1)C(=O)c1ccccc1S2)N1CCCC1 | nt | nt | 0.061*
CC(C)c1ccc(OCC(=O)N(c2ccccn2)C2CCCCC2)cc1 | 8 | -2.6* | 0.055*
CCCCCC(=O)N/N=C/c1ccc(N(C)C)cc1 | 3 | 0.84 | nt
CC(=O)NC(=O)c1ccc(-c2ccc(Cl)cc2)o1 | 20 | -0.087 | nt
CCOc1ccc(-n2nnnc2SCC(=O)NNC(=O)c2ccco2)cc1 | 10 | 0.24 | nt
CCCCOc1c(Br)cc(/C=N/O)cc1OCC | 9 | -0.86 | nt
Cc1c(/C(O)=C2\C(=O)C(=O)N(CCN(C)C)C2c2ccccc2)cnn1-c1ccccc1 (stereo unspecified) | 21 | nt | 0.078
Cc1cc(NC(=O)CSc2nc3ccccc3c(=O)n2C2CCCC2)no1 | nt | 2.9* | ?
O=C(CSc1ccc(Cl)cc1)NNC(=O)c1cccnc1 | 17 | 0.36 | nt
O=C(CSc1nc2ccccc2c(=O)n1CC1CCCCC1)N1CCOCC1 | nt | -1.4 | nt
COc1ccc(NC(=S)NN(C)C(=S)Nc2ccc(OC)cc2)cc1 | 14 | 0.54 | nt
Cc1ccc(C)c2[nH]c(=O)c(CN(CCCN(C)C)C(=O)NCc3ccccc3)cc12 | 10 | nt | nt
CC(Oc1ccc(Cl)cc1Cl)C(=O)NCCCn1ccnc1 (stereo unspecified) | nt | -0.24 | nt
CCc1sc(NS(C)(=O)=O)nc1-c1ccccc1 | nt | 2.8* | 0.083
Cc1ccc(NC(=O)CN(C)C(=O)c2ccc(S(=O)(=O)N(C)c3ccccc3)cc2)cc1 | 11 | 0.12 | nt
COCCN(Cc1ccccc1)C(=S)Nc1ccc(Cl)cc1 | 15 | 6* | 0.081
COc1cc(/C=C2/C(=O)CNC2=O)ccc1O | 10 | -2.9* | 0.061*
SMILES | Biofilm kill mix | ROMK primary | ROMK hit retest
COc1ccc2oc(=O)c(-c3ccccc3C(=O)N3CCOCC3)cc2c1 | 15 | 0.086 | nt
CC1CCN(c2cc(C#N)c(C#N)cc2[N+](=O)[O-])CC1 | nt | -0.093 | nt
COc1cc2c(cc1OC)-c1c(OC)c(OC)cc3ccnc(c13)C2=O | 11 | -3.4* | 0.054*
CCCn1nnnc1SCC(=O)Nc1sc(C)c(C)c1C#N | 14 | nt | nt
CCC(CC)=NNC(=O)c1ccccc1OCc1ccc(F)cc1 | 14 | nt | nt
COc1cccc(-c2nc3ccc([N+](=O)[O-])cc3o2)c1 | 16 | -0.068 | nt
Cc1ccc(CNC(=O)Cn2ccc3ccccc3c2=O)o1 | nt | nt | 0.073
CCCCCCCCCCCC(=O)NC(Cc1ccc(OC)c([N+](=O)[O-])c1)C(=O)O (stereo unspecified) | 15 | 4.5* | ?
OCCOCCNc1ncnc2sc(-c3ccccc3)cc12 | nt | -1.8* | 0.064*
Cc1ccc(C2C(C#N)=C(N)N(c3cccnc3)C3=C2C(=O)CCC3)s1 (stereo unspecified) | 25 | 0.078 | nt
O=[N+]([O-])c1ccccc1OCCCNCc1ccccc1 | 8 | 0.61 | nt
COCCn1nnnc1C(c1cccc(OC)c1OC)N1CCN(C2CCCCC2)CC1 (stereo unspecified) | nt | -0.33 | nt
Cc1cc(Cl)n2ncc(-c3ccccc3)c2n1 | 18 | nt | 0.063*
Cc1cccc(NC(=S)NNC(=O)c2cccc([N+](=O)[O-])c2)c1 | 0 | -1.1 | nt
CC(=O)c1cccc(NC(=O)c2ccc(N(Cc3ccc(C)cc3)S(C)(=O)=O)cc2)c1 | nt | -1.2 | nt
CN(C)c1ccc(NC(=O)c2cccc(C(=O)Nc3ccc(N(C)C)cc3)n2)cc1 | 14 | nt | nt
Cc1c(-n2cc(C(=O)c3cc(F)ccc3O)cc(C#N)c2=O)c(=O)n(-c2ccccc2)n1C | 6 | 0.34 | nt
COC(=O)CNC(=O)C(C)NC(=O)CNC(=O)OCc1ccccc1 (stereo unspecified) | nt | nt | 0.077
O=C(c1cccc(C(=O)N(c2ccccn2)C2CCCCC2)c1)N(c1ccccn1)C1CCCCC1 | 14 | -0.4 | nt
O=C(O)CC(NC(=O)C12CC3CC(CC(C3)C1)C2)c1cccc([N+](=O)[O-])c1 (stereo unspecified) | 23 | -0.28 | nt
CCC(c1nnnn1Cc1ccc(F)cc1)N1CCN(C2CCCCC2)CC1 (stereo unspecified) | nt | -3* | ?
Cc1cccc(C(=O)N(c2ccccn2)C(C)c2ccco2)c1 (stereo unspecified) | 10 | 0.3 | nt
CCC(CC)NC(=O)c1ccc2nc[nH]c2c1 | nt | 0.13 | nt
